Assays:
Plasmodium falciparum [1] = assay: In vitro inhibitory activity against chloroquine-sensitive Plasmodium falciparum HB3; assay type: functional, organism-based
Summary of the method: (§1)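 Parasites kept in continuous culture in human erythrocytes in RPMI 1640 with 25 mM HEPES, 32 mM NaHCO3 and 10% human serum, gassed 3% O2/4% CO2/93% N2. 48-h assay at 2% parasitemia, 0.5% hematocrit, triplicate. Drugs from DMSO stocks diluted in medium. [3H]hypoxanthine added at 24 h, harvested at 48 h and counted. IC50 by probit interpolation of log dose–response.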

Plasmodium falciparum [2] = assay: In vitro inhibitory activity against chloroquine-resistant Plasmodium falciparum K1; assay type: functional, organism-based; summary of the method: as §1
[3] = system: Plasmodium berghei (NS strain); assay: In vivo inhibition of Plasmodium berghei infected male Swiss albino mice (Mus musculus) by intraperitoneal dose; details: ip
[4] = system: Plasmodium berghei (NS strain); assay: In vivo inhibition of Plasmodium berghei infected male Swiss albino mice (Mus musculus) by oral dose
[5] = Resistance factor by IC50(K1)/IC50(HB3); assay type: functional
Summary of the method: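 P. falciparum K1 (uncloned, CQ-resistant) and HB3 (sensitive), both from Thailand, were cultured in human erythrocytes in RPMI 1640/HEPES/NaHCO3 with 10% human serum under 3% O2/4% CO2. Assays ran 48 h at 2% parasitemia and 0.5% hematocrit, in triplicate, from DMSO stocks diluted in medium. [3H]hypoxanthine was added at 24 h. IC50 came from probit of the log dose-response curve. The factor is K1 IC50 divided by HB3 IC50.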

Compound	IC50 (Plasmodium falciparum [1])	IC50 (Plasmodium falciparum [2])	ED50 [3]	ED50 [4]	Resistance factor [5]
CC(C)c1cc(Nc2ccnc3cc(Cl)ccc23)cc(CNC(C)(C)C)c1O	1.24 nM	1.87 nM	0.78 mg/kg	0.38 mg/kg	1.5
Cc1cc(Nc2ccnc3cc(Cl)ccc23)cc(CNC(C)(C)C)c1O	2.99 nM	11.2 nM	–	–	3.76
CCN(CC)Cc1cc(Nc2ccnc3cc(Cl)ccc23)ccc1O.Cl	2.47 nM	13.2 nM	3.3 mg/kg	1.92 mg/kg	5.35
CC(C)(C)NCc1cc(Nc2ccnc3cc(Cl)ccc23)ccc1O [N-TERT-BUTYL-AMODIAQUINE]	1.47 nM	3.43 nM	–	–	2.33
CCC(C)c1cc(Nc2ccnc3cc(Cl)ccc23)cc(CNC(C)(C)C)c1O (centres undefined)	1.97 nM	5.77 nM	–	–	2.92
CC(C)(C)NCc1cc(Nc2ccnc3cc(Cl)ccc23)cc(C2CCCCC2)c1O	6.8 nM	14.5 nM	–	–	2.13
CCCc1cc(Nc2ccnc3cc(Cl)ccc23)cc(CNC(C)(C)C)c1O	0.98 nM	1.83 nM	0.8 mg/kg	0.56 mg/kg	1.86
CCN(CC)CCCC(C)Nc1ccnc2cc(Cl)ccc12 (centres undefined)	–	–	–	–	9.57
CC(C)(C)NCc1cc(Nc2ccnc3cc(Cl)ccc23)cc(C(C)(C)C)c1O	8.35 nM	21.2 nM	–	–	2.54
CCc1cc(Nc2ccnc3cc(Cl)ccc23)cc(CNC(C)(C)C)c1O	2.97 nM	7.9 nM	–	–	2.65

— ChEMBL document CHEMBL1132310, “New 4-aminoquinoline Mannich base antimalarials. 1. Effect of an alkyl substituent in the 5'-position of the 4'-hydroxyanilino side chain” (J Med Chem, 1999)
